TbMetRS inhib = blocks T. brucei methionyl-tRNA synthetase activity | purified T. brucei MetRS, ATP depletion, Kinase-Glo luminescence | inhibition, % at 11.9 µM | 0.4% of 360,000 active;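 active means inhibition above a per-plate cutoff of the control wells' mean inhibition plus 3 SD, cut at about 5.5% in these data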;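 further: 0% = DMSO wells median and 100% = median of wells with control inhibitor compound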
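Test system – parasite MetRS enzyme · Reagent – substrates ATP, L-methionine and bulk Escherichia coli tRNA · Doses – 11.9 µM compound single dose, 0.9% DMSO · Times – 15 min enzyme-compound preincubation, 2 h reaction, 10 min detection, 25 °C · Signal – Kinase-Glo luminescence, ATP depletion format · Controls – DMSO-only wells as low control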
Bfl-1 A1 inh = inhibitors of the anti-apoptotic protein A1, read as caspase activation; MEF A1-2A-BIM cells, Caspase-Glo 3/7 luminescence, 3 h; percent of clofoctol response, vehicle zero; caspase activation, % (concentration not given with the values); 0.066% of 330,000 active; AID 2462;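 active means over half of replicate activation scores above 10%, or exactly half above 10 with the replicate mean above 10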
NALP1 inh = inhibitors of NALP1 inflammasome in yeast; S. cerevisiae NALP1/ASC/caspase-1 growth, X-gal OD620, 72 h; inhibition, % at 10 µM; 0.61% of 280,000 active; AID 2071; in the data active means inhibition mostly above about 24%, no sharp cut-off; inactive means mostly below about 32%
MC4R ag barr = agonists of human melanocortin 4 receptor (MC4R) beta-arrestin. 0.98% of 360,000 active. P32245. U2OS MC4R beta-arrestin complementation, luminescence; percent of melanotan II response, DMSO zero. activation, % at 8.9 µM;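 active means activation above a per-plate cutoff, the mean activation of sample wells on that plate plus 3 SD, cut at about 8% in these data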
Target sequence (P32245 whole entry, looked up): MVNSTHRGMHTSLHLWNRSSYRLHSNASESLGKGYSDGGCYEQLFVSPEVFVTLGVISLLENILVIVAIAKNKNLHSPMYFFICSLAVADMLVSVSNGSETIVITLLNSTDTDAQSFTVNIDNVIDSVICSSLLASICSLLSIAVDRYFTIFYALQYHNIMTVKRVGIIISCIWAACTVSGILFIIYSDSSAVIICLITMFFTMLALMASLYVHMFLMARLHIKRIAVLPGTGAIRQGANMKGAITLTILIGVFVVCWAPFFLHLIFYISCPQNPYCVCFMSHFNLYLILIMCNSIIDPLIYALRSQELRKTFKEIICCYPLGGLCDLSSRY
MC4R antagonist = human MC4R antagonism in cAMP assay; P32245; MC4R-expressing cells, MTII-stimulated cAMP, LANCE TR-FRET; inhibition, % at 6.5 µM; 0.48% of 360,000 active; AID 540295;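 active means inhibition above its plate's cutoff, the mean of tested wells on that plate plus 3 SD, cut at about 29% in these data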;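 further: 0% = Melanotan II alone and 100% = Melanotan II plus saturating MCL0020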
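System: U2OS-MC4R stable cell line; Technique: Eu-cAMP/anti-cAMP TR-FRET, emission 671 nm; Repeats: single well per compound; Also added: Melanotan II; Dosing: one concentration, 6.5 µM nominal; Schedule: 30-min compound, 1-h challenge, 1-h detection, room temperature.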
NALP3 yeast inh = blocks the NALP3 inflammasome reconstituted in yeast. 0.39% of 330,000 active. AID 2825. Yeast reconstituted NLRP3/ASC/caspase-1, beta-gal luminescence, 24 h. inhibition, % at 10 µM;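 active means inhibition of 50% or more; inactive means inhibition below 50%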;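 further: plate controls were induced DMSO wells for no effect and uninduced yeast grown without galactose for full effect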
* marks the source's active call; other numbers are inactive results; nt = no result shown. A selection: hits, their analogues and other compounds. The true share with any hit is near 2.5%.

SMILES	TbMetRS inhib	Bfl-1 A1 inh	NALP1 inh	MC4R ag barr	MC4R antagonist	NALP3 yeast inh
O=C(COC(=O)c1cc(Br)ccc1O)Nc1ccc2c(c1)OCCO2	0	0	nt	0	7	17
CC(=O)OCC(=O)Nc1ccc(Cl)cc1Cl	0	0	-12	-2	-5	18
O=C(CC1CCCC1)N1CCN(S(=O)(=O)c2ccccc2)CC1	0	0	nt	0	4	18
COCCN1C(=O)c2cc(C(=O)Nc3cccc(F)c3)ccc2C1Nc1cccc(F)c1 (centres undefined)	0	-1	25	4	-4	-1
O=C(CCc1nc2ccccc2[nH]c1=O)OCC(=O)c1cccc2ccccc12	nt	nt	36*	nt	nt	nt
CCOc1cc(CNC2CCCC2)cc(Cl)c1OCc1ccc(F)cc1	0	0	97*	2	3	40
COc1ccc2[nH]c(C(=O)N3CCC(Cc4ccccc4)CC3)cc2c1	0	0	6	2	12	7
CCCCCc1c(C)nc(Nc2ccccc2)[nH]c1=O	7.8*	0	44	2	14	14
COc1ccc(CN(CCC(c2ccccc2)c2ccc(OC(C)C)cc2)C(=O)CCl)cc1OC (centres undefined)	-1	3	32	21*	26	3
CC(OC(=O)c1cccc(-n2cnnn2)c1)C(=O)NC1(C#N)CCCCC1 (centres undefined)	0	1	nt	-2	-2	2
CC(=O)c1c(-c2ccccc2)c2cc(Cl)ccc2[nH]c1=O	1	1	30*	4	17	3
O=C(COc1ncnc2sccc12)Nc1cccc(S(=O)(=O)N2CCOCC2)c1	0	0	nt	-4	5	6
O=C(CSc1c(F)c(F)cc(F)c1F)Nc1ccc(C2SCCS2)cc1	0	-1	-14	8.5*	6	11
CCOC(=O)N1CCN(C(=O)CN2C(=O)COc3ccc(C(C)(C)C)cc32)CC1	0	0	26*	-2	6	9
CCN(CC)CCN(C(=O)/C=C/c1cccs1)c1nc2ccc(F)cc2s1	-1	-1	23	-2	3	23
O=C(CSc1nc2ncc(Cl)cc2[nH]1)c1c[nH]c2ccccc12	1	0	13	4	5	13
CC1CCCC(NC(=O)COC(=O)Cc2ccc(Br)cc2)C1C (centres undefined)	-1	-1	18*	3	0	-22
Cc1cnc(C(=O)OCC(=O)c2ccc(Cl)cc2)cn1	1	1	13	-2	5	4
CS(=O)(=O)N1CCC(C(=O)Nc2cc(C(F)(F)F)ccc2Cl)CC1	0	0	3	-3	6	8
CC1CC(=O)c2c(cc3c(-c4c(O)cc(O)c5c(O)c6c(cc45)OC(C)CC6=O)c(O)cc(O)c3c2O)O1 (centres undefined)	2	0	2	-2	65*	24
Cc1cc(C2=CC(=O)C[C@H](c3ccc4c(c3)OCO4)C2)ccc1F	0	-1	nt	0	8	16
CCN1/C(=C/c2ccc3cc(C)ccc3[n+]2CC)Sc2cc(C)ccc21	-1	nt	35*	6	-21	nt
COc1cccc(-c2cnc3c(NC(C)=O)cc(-c4ccncc4)cn23)c1	0	nt	nt	5	7	nt
CCOC(=O)C1=CCN(S(=O)(=O)c2ccccc2C)C1c1ccc(Cl)c(Cl)c1 (centres undefined)	0	nt	nt	nt	nt	nt
CC(=O)c1cccc(NC(=S)NC(=O)c2ccc(Br)cc2)c1	0	-1	23	8.5*	8	5
S=C(NCC1CCCO1)NC12CC3CC(CC(C3)C1)C2 (centres undefined)	0	0	20*	-1	8	22
CC(C)COc1cccc(-c2cc(C(=O)N/N=C/c3ccncc3)c3ccccc3n2)c1	0	-1	23	9.6*	17	-18
O=C(/C(=C/c1ccccc1)n1cncn1)c1ccc(Cl)cc1Cl	1	0	43*	0	13	32
CSc1ccc(/C=C/C(=O)c2ccc(NC(C)=O)cc2)cc1	-1	1	53*	-2	4	22
